Results: ChEMBL document CHEMBL2311478, “Macrolactonolides: a novel class of anti-inflammatory compounds” (Bioorg Med Chem, 2013)
Values after ≈ are worked out from the molar mass of the structure shown. Active and inactive are the calls of the source. No cut-off for these calls is given here.

Experiments:
Rattus norvegicus [1] = experiment: Antiinflammatory activity against ovalbumin-induced airway allergic Brown-Norway rat model assessed as decrease of neutrophils in bronchoalveolar lavage fluid at 32 mg/kg administered intranasally as dry powder measured on day 29 after ovalbumin challenge; format: functional, organism-based; set-up: dose 32 mg/kg
In short: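 Brown-Norway rats sensitised by OVA injection on day 1, boosted on days 14 and 20. Treatment with 32 mg/kg or air control on day 27, followed 1 h later by 60 min OVA inhalation challenge. BAL cells differentiated about 48 h post-challenge (day 29). Comparison was against a sensitised, challenged, untreated group. Mean + SD, n = 10, Dunnett test.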

PBMC [2] = experiment: Antiinflammatory activity in human PBMC assessed as inhibition of PHA-induced MCP-1 production after 24 hrs; format: functional, cell-based
In short: (§1)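 Thawed cryopreserved human PBMCs were preincubated 1 h at 37 °C, 5% CO2, then exposed to test compound for 1 h before LPS, anti-CD3 or PHA stimulation. Supernatants were collected at 6, 24 or 48 h according to each cytokine's peak, and cytokines quantified by Luminex multiplex bead assay. 10-point titration starting at 20 µM, in duplicate, with constant DMSO. Parallel Alamar Blue cytotoxicity check under 48 h PHA.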

PBMC [3] = experiment: Antiinflammatory activity in human PBMC assessed as inhibition of LPS-induced IL-6 production after 6 hrs; format: functional, cell-based; in short: as §1
[4] = AUC (0 to infinity) in Balb/c mouse lung at 2 mg/kg, administered intranasally; format: ADME, organism-based; set-up: time infinity, route nasal, dose 2 mg/kg; conditions: inhaled or intranasal
In short: (§2)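 Male Balb/c mice (21–25 g) dosed intranasally with freshly prepared formulation in 1% DMSO plus 0.125% CMC. Terminal bleeding and lung collection from 5 min to 72 h. K2EDTA blood taken as blood aliquots or spun for plasma. Lung homogenised 1:5 in water. Samples were protein-precipitated with acetonitrile/methanol (2:1) plus roxithromycin internal standard and quantified by LC–MS/MS. LLOQ 0.5 ng/mL (blood/plasma) and 2.5 ng/mL (lung).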

PBMC [5] = experiment: Antiinflammatory activity in human PBMC assessed as inhibition of LPS-induced IL-1beta production after 6 hrs; format: functional, cell-based; in short: as §1
Streptococcus pyogenes [6] = experiment: Antibacterial activity against efflux mediated macrolide-resistant Streptococcus pyogenes Finland 2 by broth microdilution method; format: functional
In short: (§3)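 MICs by CLSI broth microdilution with double dilutions, except that Streptococcus medium used 5% horse serum in place of lysed blood. Bacteria were pre-grown on Columbia agar with 5% sheep blood (streptococci) or Mueller–Hinton agar (staphylococci).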

PBMC [7] = experiment: Antiinflammatory activity in human PBMC assessed as inhibition of PHA-induced IFNgamma production after 24 hrs; format: functional, cell-based; in short: as §1
PBMC [8] = experiment: cells; format: functional, cell-based; conditions: Homo sapiens, 48 h
Staphylococcus aureus [9] = experiment: Antibacterial activity against efflux mediated macrolide-resistant Staphylococcus aureus PK1 by broth microdilution method; format: functional; in short: as §3
PBMC [10] = experiment: Antiinflammatory activity in human PBMC assessed as inhibition of anti-CD3-induced TNFalpha production after 48 hrs; format: functional, cell-based; in short: as §1
PBMC [11] = experiment: Antiinflammatory activity in human PBMC assessed as inhibition of PHA-induced IL-6 production after 6 hrs; format: functional, cell-based; in short: as §1
Staphylococcus aureus [12] = experiment: Antibacterial activity against constitutive-resistant to macrolide, licosamide and streptogramin Staphylococcus aureus PK2 by broth microdilution method; format: functional; in short: as §3
[13] = Half life in Balb/c mouse plasma at 2 mg/kg, administered intranasally; format: ADME, organism-based; set-up: dose 2 mg/kg; conditions: inhaled or intranasal; in short: as §2
Escherichia coli = experiment: Antibacterial activity against Escherichia coli ATCC 25922 by broth microdilution method; format: functional
In short: (§4)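 CLSI broth microdilution with double dilutions in 96-well plates. For streptococci, 5% horse serum replaced lysed blood in the medium. Inocula were grown on Columbia agar with 5% sheep blood for streptococci, Mueller–Hinton chocolate agar for H. influenzae, and Mueller–Hinton agar for staphylococci. Read-out is MIC in mg/L.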

Streptococcus pyogenes [14] = experiment: Antibacterial activity against erythromycin susceptible Streptococcus pyogenes 3565 by broth microdilution method; format: functional; in short: as §4
PBMC [15] = experiment: Antiinflammatory activity in human PBMC assessed as inhibition of PHA-induced IL-1beta production after 6 hrs; format: functional, cell-based; in short: as §1
Staphylococcus aureus [16] = experiment: Antibacterial activity against Staphylococcus aureus ATCC 13709 by broth microdilution method; format: functional; in short: as §4
Rattus norvegicus [17] = experiment: Antiinflammatory activity against ovalbumin-induced airway allergic Brown-Norway rat model assessed as decrease of eosinophil peroxidase activity in bronchoalveolar lavage fluid at 11 mg/kg administered intranasally as dry powder measured on day 29 after ovalbumin challenge; format: functional, Lung; set-up: scale not given: the % may be the effect or the level left
PBMC [18] = experiment: Antiinflammatory activity in human PBMC assessed as inhibition of anti-CD3-induced IL-1beta production after 48 hrs; format: functional, cell-based; in short: as §1
[19] = Half life in Balb/c mouse blood at 2 mg/kg, administered intranasally; format: ADME, organism-based; set-up: dose 2 mg/kg; conditions: whole blood, inhaled or intranasal; in short: as §2
PBMC [20] = experiment: Antiinflammatory activity in human PBMC assessed as inhibition of PHA-induced MIP1alpha production after 6 hrs; format: functional, cell-based; in short: as §1
Staphylococcus aureus [21] = experiment: Antibacterial activity against inducible-resistant to macrolide, licosamide and streptogramin Staphylococcus aureus 90265/97 by broth microdilution method; format: functional; in short: as §3
PBMC [22] = experiment: Antiinflammatory activity in human PBMC assessed as inhibition of PHA-induced IL-2 production after 48 hrs; format: functional, cell-based; in short: as §1
[23] = Tmax in Balb/c mouse lung at 2 mg/kg, administered intranasally; format: ADME, organism-based; set-up: dose 2 mg/kg; conditions: inhaled or intranasal; in short: as §2
[24] = Drug uptake in mouse J774A1 cells at 10 uM after 3 hrs by LC-MS/MS method; format: ADME, cell-based; conditions: j774.a1, 3 h
In short: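 Uptake in J774A.1 macrophages seeded two days before at 2 × 10^5 cells/well. Cells were exposed to 10 µM compound for 3 h in DMEM/25 mM Hepes without supplements, washed with ice-cold PBS and lysed in 0.5% Triton X-100. Lysate was measured by LC–MS/MS, using a cell volume of 1.68 µL per 10^6 cells. Result is the I/E ratio, with E taken as 10 µM.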

Streptococcus pneumoniae = experiment: Antibacterial activity against efflux mediated macrolide-resistant Streptococcus pneumoniae Ci137 by broth microdilution method; format: functional; in short: as §3
[25] = AUC (0 to infinity) in Balb/c mouse blood at 2 mg/kg, administered intranasally; format: ADME, organism-based; set-up: time infinity, dose 2 mg/kg, route nasal; conditions: whole blood, inhaled or intranasal; in short: as §2
PBMC [26] = experiment: Antiinflammatory activity in human PBMC assessed as inhibition of PHA-induced IP-10 production after 24 hrs; format: functional, cell-based; in short: as §1
PBMC [27] = experiment: Antiinflammatory activity in human PBMC assessed as inhibition of PHA-induced TNFalpha production after 6 hrs; format: functional, cell-based; in short: as §1
PBMC [28] = experiment: Antiinflammatory activity in human PBMC assessed as inhibition of PHA-induced IL-4 production after 24 hrs; format: functional, cell-based; in short: as §1
PBMC [29] = experiment: Antiinflammatory activity in human PBMC assessed as inhibition of LPS-induced MIP1alpha production after 6 hrs; format: functional, cell-based; in short: as §1
PBMC [30] = experiment: Antiinflammatory activity in human PBMC assessed as inhibition of PHA-induced IL-3 production after 48 hrs; format: functional, cell-based; in short: as §1
Rattus norvegicus [31] = experiment: Antiinflammatory activity against ovalbumin-induced airway allergic Brown-Norway rat model assessed as decrease of total cell in bronchoalveolar lavage fluid at 32 mg/kg administered intranasally as dry powder measured on day 29 after ovalbumin challenge (reference value: 53.1%); format: functional, Lung; set-up: scale not given: the % may be the effect or the level left
Rattus norvegicus [32] = experiment: Antiinflammatory activity against ovalbumin-induced airway allergic Brown-Norway rat model assessed as decrease of eosinophil peroxidase activity in bronchoalveolar lavage fluid at 32 mg/kg administered intranasally as dry powder measured on day 29 after ovalbumin challenge; format: functional, Lung; set-up: scale not given: the % may be the effect or the level left
[33] = Tmax in Balb/c mouse plasma at 2 mg/kg, administered intranasally; format: ADME, organism-based; set-up: dose 2 mg/kg; conditions: inhaled or intranasal; in short: as §2

Q: Which results are given for `CC[C@H]1OC(=O)[C@H](C)[C@@H](O[C@H]2C[C@@](C)(OC)[C@@H](O)[C@H](C)O2)[C@H](C)[C@@H](O[C@@H]2O[C@H](C)C[C@H](N(C)C)[C@H]2O)[C@](C)(O)C[C@@H](C)CN(CCCNC(=O)[C@H]2[C@H](C)C[C@H]3[C@@H]4CCC5=CC(=O)C=C[C@]5(C)[C@@]4(F)[C@@H](O)C[C@@]32C)[C@H](C)[C@@H](O)[C@]1(C)O`?
A: Activity (Rattus norvegicus [1]): Active; EC50 (PBMC [2]): 19000 nM; EC50 (PBMC [3]): > 20000 nM; AUC(0-inf) [4]: 9680 ng·h/mL; EC50 (PBMC [5]): > 20000 nM; MIC (Streptococcus pyogenes [6]): 32 µg/mL (≈ 28.2 µM); EC50 (PBMC [7]): 67 nM; EC50 (PBMC [8]): 110 nM; MIC (Staphylococcus aureus [9]): > 64 µg/mL; EC50 (PBMC [10]): 37 nM; EC50 (PBMC [11]): 4030 nM; MIC (Staphylococcus aureus [12]): > 64 µg/mL; half-life [13]: 54 min; MIC (Escherichia coli): > 64 µg/mL; MIC (Streptococcus pyogenes [14]): 0.25 µg/mL (≈ 0.22 µM); EC50 (PBMC [15]): 13800 nM; MIC (Staphylococcus aureus [16]): 8 µg/mL (≈ 7.04 µM); Activity (Rattus norvegicus [17]): 12%; EC50 (PBMC [18]): 30 nM; half-life [19]: 54 min; EC50 (PBMC [20]): 2630 nM; MIC (Staphylococcus aureus [21]): > 64 µg/mL; EC50 (PBMC [22]): > 20000 nM; Tmax [23]: 4.8 min; Drug uptake [24]: Active; MIC (Streptococcus pneumoniae): 32 µg/mL (≈ 28.2 µM); AUC(0-inf) [25]: 181 ng·h/mL; EC50 (PBMC [26]): > 20000 nM; EC50 (PBMC [27]): 1330 nM; EC50 (PBMC [28]): 210 nM; EC50 (PBMC [29]): 7900 nM; EC50 (PBMC [30]): 1270 nM; Activity (Rattus norvegicus [31]): 43.6%; Activity (Rattus norvegicus [32]): 50%; Tmax [33]: 15 min
